Hck-Nef inh: inhibitors of Nef-activated human Hck kinase, primary screen, biochemical, Z-Lyte FRET, 384-well, Hck-YEEI; Recombinant Hck-YEEI plus Nef, Z-Lyte FRET kinase assay; inhibition, % at 20 µM; actives 0.68% (n = 220,000);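 active means Hck-Nef kinase inhibition above about 50%, limit read from the data; inactive means inhibition below that limit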
Target sequence (P08631 whole entry, looked up): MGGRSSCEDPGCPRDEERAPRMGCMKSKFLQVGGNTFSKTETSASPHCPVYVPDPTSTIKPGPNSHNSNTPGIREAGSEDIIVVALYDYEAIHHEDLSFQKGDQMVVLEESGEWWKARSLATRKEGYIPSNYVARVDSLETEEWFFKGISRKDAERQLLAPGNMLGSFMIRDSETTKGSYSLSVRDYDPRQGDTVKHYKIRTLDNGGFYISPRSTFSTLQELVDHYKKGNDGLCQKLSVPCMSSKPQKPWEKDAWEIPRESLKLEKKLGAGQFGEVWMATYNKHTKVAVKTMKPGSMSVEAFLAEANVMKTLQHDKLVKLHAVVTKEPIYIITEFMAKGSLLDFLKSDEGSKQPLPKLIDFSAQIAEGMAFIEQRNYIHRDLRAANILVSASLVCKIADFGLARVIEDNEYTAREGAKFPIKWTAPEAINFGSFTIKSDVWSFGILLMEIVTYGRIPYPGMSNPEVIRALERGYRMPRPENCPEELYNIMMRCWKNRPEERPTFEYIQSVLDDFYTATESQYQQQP
p47phox inh: p47phox/p22phox peptide binding inhibitors, primary screen, biochemical, uHTS, NADPH oxidase regulatory subunit; actives 0.53% (n = 220,000); inhibition, % at 24.7 µM; fluorescence polarization, 2 h; AID 1274, 2008; Neutrophil cytosol factor 1 (Homo sapiens), P14598
14-3-3 Bad PPI: inhibitors of 14-3-3 zeta/Bad binding, primary screen, biochemical, TR-FRET, bovine 14-3-3 zeta; 14-3-3 protein zeta/delta (Bos taurus), P63103; TR-FRET 14-3-3zeta/Dy647-pBad peptide displacement, 1 h; inhibition, % at 21.7 µM; actives 0.71% (n = 220,000);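 active means inhibition above about 70%, limit read from the data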
eIF4E 4G PPI: eIF4E–eIF4G protein interaction inhibitors, primary screen, biochemical, uHTS, TR-FRET, eIF4GI fragment; actives 0.37% (n = 220,000); inhibition, % at 21.7 µM; Eukaryotic translation initiation factor 4E (Mus musculus) + Eukaryotic translation …; AID 782, 2007; TR-FRET eIF4E-eIF4GI(517-606) binding, 2 h
Diaphorase act: compounds boosting diaphorase resazurin reduction – biochemical, uHTS, resorufin fluorescence, counter-screen for diaphorase-coupled primary assays, primary screen; AID 1229, 2008; activation factor at 20 µM; actives 0.005% (n = 190,000); Diaphorase/resazurin coupled assay, 16 min; active compounds read high; 1 = vehicle wells, 0 = NADH-free wells;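 active means diaphorase activity raised at least twofold by the compound at 20 µM; inactive means activation factor below 2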
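System – purified diaphorase enzyme from Clostridium kluyveri · Input – enzyme 0.07 U/mL final · Also added – final NADH 0.114 mM, resazurin 0.1 mM · Measured by – fluorescence of resorufin, 544 nm excitation, 590 nm emission · Timing – 16 min enzyme reaction, ambient temperature · Measure – resorufin increase flagging diaphorase activators or reducers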
Hck Nef conf: retest of Hck:Nef kinase inhibitor hits, confirmation, biochemical, Z-Lyte FRET, 384-well, p-Tyr peptide counterscreen | AID 463188, 2010 | actives 28% (n = 1,300) | shares compounds with Hck-Nef inh | calls only at 10 µM | Recombinant Hck-YEEI:Nef, Z-Lyte FRET kinase assay;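 active means average inhibition of at least 50%, with Z-scores no higher than 3 in both the phospho-tyrosine peptide and fluorescence counterscreens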
Numbers stand for hits. Most compounds without a hit are left out; they make up all but 2% or so of the library.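 How the source made its calls, unless noted: active means inhibition above about 30% (limit read from the data); inactive means the rest.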

What do the screens show for `COc1ccccc1C1/C(=C(/O)c2ccccc2)C(=O)C(=O)N1CC(C)O` (configuration not stated)?
Hck-Nef inh: 71.9; p47phox inh: inactive; 14-3-3 Bad PPI: inactive; eIF4E 4G PPI: inactive; Diaphorase act: inactive; Hck Nef conf: inactive

What do the screens show for `CC(C)=CCN1CCN(Cc2cn[nH]c2C2CCCCC2)CC1CCO` (configuration not stated)?
Hck-Nef inh: inactive; p47phox inh: inactive; 14-3-3 Bad PPI: inactive; eIF4E 4G PPI: inactive; Diaphorase act: inactive

How did COc1cc(-c2cc(=O)c3c(O)c(OC)c(OC)cc3o2)cc(OC)c1O do in these assays?
Hck-Nef inh: 98; p47phox inh: inactive; 14-3-3 Bad PPI: inactive; eIF4E 4G PPI: inactive; Hck Nef conf: active

How did CCOc1cccc(C2c3c(oc4ccccc4c3=O)C(=O)N2c2ccccn2)c1 (configuration not stated) do in these assays?
Hck-Nef inh: inactive; p47phox inh: inactive; 14-3-3 Bad PPI: inactive; eIF4E 4G PPI: inactive; Diaphorase act: inactive

How did O=C(CCSCc1ccc(Cl)cc1)NC1CCCC1 do in these assays?
Hck-Nef inh: inactive; p47phox inh: inactive; 14-3-3 Bad PPI: inactive; eIF4E 4G PPI: inactive; Diaphorase act: inactive

How did O=C1NC(=Nc2ccc(O)cc2)S/C1=C/c1ccco1 do in these assays?
Hck-Nef inh: 81.0; p47phox inh: inactive; 14-3-3 Bad PPI: inactive; eIF4E 4G PPI: inactive; Diaphorase act: inactive; Hck Nef conf: inactive

How did O=C(CN1CCOCC1)n1c2c(c3ccccc31)CCCC2 do in these assays?
Hck-Nef inh: inactive; p47phox inh: inactive; 14-3-3 Bad PPI: inactive; eIF4E 4G PPI: inactive; Diaphorase act: inactive

How did C/C(=C/CCC(C)[C@H]1CC[C@@]2(C)C3=C(CC[C@]12C)[C@@]1(C)CCC(=O)C(C)(C)[C@@H]1CC3)C(=O)O (some centres not stated) do in these assays?
Hck-Nef inh: 100.4; p47phox inh: inactive; 14-3-3 Bad PPI: inactive; eIF4E 4G PPI: inactive; Diaphorase act: inactive; Hck Nef conf: active

Results for CC(C)Cc1nnc(NC(=O)CN2C(=O)c3ccccc3C2=O)s1 ?
Hck-Nef inh: inactive; p47phox inh: inactive; 14-3-3 Bad PPI: inactive; eIF4E 4G PPI: inactive; Diaphorase act: inactive

What do the screens show for `CC(O)C(C(=O)OCc1ccc([N+](=O)[O-])cc1)N1C(=O)c2ccccc2C1=O` (configuration not stated)?
Hck-Nef inh: 70.7; p47phox inh: inactive; 14-3-3 Bad PPI: inactive; eIF4E 4G PPI: inactive; Diaphorase act: inactive; Hck Nef conf: inactive

How did Nc1cc([N+](=O)[O-])ccc1Nc1ccccc1 do in these assays?
Hck-Nef inh: 82.2; p47phox inh: inactive; 14-3-3 Bad PPI: inactive; eIF4E 4G PPI: inactive; Diaphorase act: inactive; Hck Nef conf: inactive

How did O=C1C(Nc2ccc(O)cc2)=C/C(=N/S(=O)(=O)c2cccs2)c2ccccc21 do in these assays?
Hck-Nef inh: inactive; p47phox inh: 31; 14-3-3 Bad PPI: inactive; eIF4E 4G PPI: inactive; Diaphorase act: inactive

How did CCOC(=O)c1oc2ccccc2c1NC(=O)CN1CCOCC1 do in these assays?
Hck-Nef inh: inactive; p47phox inh: inactive; 14-3-3 Bad PPI: inactive; eIF4E 4G PPI: inactive; Diaphorase act: inactive

Results for Cc1cccn2c(=O)c3cc(C(=O)NC4CCCCC4)c(=N)n(CCN4CCOCC4)c3nc12 ?
Hck-Nef inh: inactive; p47phox inh: inactive; 14-3-3 Bad PPI: inactive; eIF4E 4G PPI: inactive

What do the screens show for `Cn1cccc1/C=C1\SC(=Nc2ccc(O)cc2)NC1=O`?
Hck-Nef inh: inactive; p47phox inh: inactive; 14-3-3 Bad PPI: inactive; eIF4E 4G PPI: inactive

Results for C(=N\Nc1ncnc2sc3c(c12)CCC3)/c1ccncc1 ?
Hck-Nef inh: 51; p47phox inh: inactive; 14-3-3 Bad PPI: inactive; eIF4E 4G PPI: inactive; Diaphorase act: inactive; Hck Nef conf: inactive

Results for COc1cc(-c2cc(=O)c3c(O)cc(O)cc3o2)ccc1O ?
Hck-Nef inh: 54; p47phox inh: inactive; 14-3-3 Bad PPI: inactive; eIF4E 4G PPI: inactive; Diaphorase act: inactive; Hck Nef conf: inactive

What do the screens show for `CC(C)CNC(=O)COC(=O)c1n[nH]c2ccccc12`?
Hck-Nef inh: inactive; p47phox inh: inactive; 14-3-3 Bad PPI: inactive; eIF4E 4G PPI: inactive; Diaphorase act: inactive

What do the screens show for `COc1ccc(-c2ccc(/C=N/NC(=O)Cc3nnc(N)s3)o2)cc1Cl`?
Hck-Nef inh: 78.5; p47phox inh: inactive; 14-3-3 Bad PPI: inactive; eIF4E 4G PPI: inactive; Hck Nef conf: inactive

What do the screens show for `CC1CC(C)CN(CCCNC(=O)c2csc3c2CCCC3)C1` (configuration not stated)?
Hck-Nef inh: inactive; p47phox inh: inactive; 14-3-3 Bad PPI: inactive; eIF4E 4G PPI: inactive; Diaphorase act: inactive

How did O=C(Cn1nc(C(=O)O)c2ccccc2c1=O)Nc1nc(-c2ccccc2)cs1 do in these assays?
Hck-Nef inh: 52.1; p47phox inh: inactive; 14-3-3 Bad PPI: inactive; eIF4E 4G PPI: inactive; Hck Nef conf: inactive

Results for CCOC(=O)c1c(NC(=O)/C=C\C(=O)O)sc(C)c1-c1ccccc1 ?
Hck-Nef inh: 56.8; p47phox inh: inactive; 14-3-3 Bad PPI: inactive; eIF4E 4G PPI: inactive; Diaphorase act: inactive; Hck Nef conf: active

What do the screens show for `C[C@H](N)C(=O)OCc1ccc([N+](=O)[O-])cc1`?
Hck-Nef inh: inactive; p47phox inh: inactive; 14-3-3 Bad PPI: inactive; eIF4E 4G PPI: inactive

How did COCCNC(=O)C1CC(c2cccc(F)c2)=NO1 (configuration not stated) do in these assays?
Hck-Nef inh: inactive; p47phox inh: inactive; 14-3-3 Bad PPI: inactive; eIF4E 4G PPI: 60

Results for c1ccc(-n2cc(CNCCc3cscn3)c(-c3ccc4c(c3)OCO4)n2)cc1 ?
Hck-Nef inh: inactive; p47phox inh: inactive; 14-3-3 Bad PPI: inactive; eIF4E 4G PPI: inactive; Diaphorase act: inactive

What do the screens show for `COc1cc(/C=C2\SC(=O)N(Cc3ccc(Cl)cc3)C2=O)cc([N+](=O)[O-])c1O`?
Hck-Nef inh: 51.0; p47phox inh: inactive; 14-3-3 Bad PPI: 96.4; eIF4E 4G PPI: 60.7; Diaphorase act: inactive; Hck Nef conf: inactive

Results for Cn1cnc2c(N/N=C/c3cccs3)ncnc21 ?
Hck-Nef inh: 68; p47phox inh: inactive; 14-3-3 Bad PPI: inactive; eIF4E 4G PPI: inactive; Hck Nef conf: active

Results for COc1cccc(-n2nc3c(=O)n(Cc4ccccc4Cl)nc(C)c3c2C)c1 ?
Hck-Nef inh: inactive; p47phox inh: 84.1; 14-3-3 Bad PPI: inactive; eIF4E 4G PPI: inactive; Diaphorase act: inactive

Results for Cc1cc(C)n(-c2nc3ccccc3c(=O)n2OCc2ccc(Cl)cc2)n1 ?
Hck-Nef inh: inactive; p47phox inh: inactive; 14-3-3 Bad PPI: inactive; eIF4E 4G PPI: inactive; Diaphorase act: inactive

Results for Cc1cc(=O)oc2cc(OCc3ccc(C(=O)OCC(=O)NC4CCS(=O)(=O)C4)cc3)ccc12 (configuration not stated) ?
Hck-Nef inh: inactive; p47phox inh: inactive; 14-3-3 Bad PPI: inactive; eIF4E 4G PPI: inactive

How did C(=N\Nc1ncnc2sc3c(c12)CCC3)/c1cccs1 do in these assays?
Hck-Nef inh: inactive; p47phox inh: inactive; 14-3-3 Bad PPI: inactive; eIF4E 4G PPI: inactive; Diaphorase act: inactive
